In ChEMBL document CHEMBL1128437, “Derivatives of 17-phenyl-18,19,20-trinorprostaglandin F2 alpha isopropyl ester: potential antiglaucoma agents” (J Med Chem, 1995):

What was measured:
Oryctolagus cuniculus [1] = species: Oryctolagus cuniculus; test: The mean area between curves for conjunctival hyperemia between treated and control eyes. The effect was tested in rabbit at a dose of 0.5 (ug/eye)
Felis catus [2] = species: Felis catus; test: The maximal difference in […] pupil diameter between treated and control eyes. The effect was tested in cats at a dose of 1.0 (ug/eye); type: functional
Procedure, shortened: (§1)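 Trained female cats, 2–3 kg, were dosed unilaterally with one 20 µL topical drop of drug in 0.9% NaCl/0.5% polysorbate 80, with vehicle in the contralateral eye. Horizontal pupil diameter was measured with a millimetre ruler under constant 10 lux illumination before dosing and at 1, 3, 6 and 23 h. Reported as maximal treated–control difference or as area between curves, per animal.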

Felis catus [3] = species: Felis catus; test: The mean ocular irritation in the treated eyes. An arbitrary scale of from 0 to 3 was used, 0 indicates absence of irritation and 3 complete closure of the lids. The effect was tested in cats at a dose of 3.0 (ug/eye); type: functional
Procedure, shortened: (§2)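 Ocular irritation was scored in the treated eye of trained female cats, 2–3 kg. Drug was given as one topical 20 µL drop in 0.9% NaCl with 0.5% polysorbate 80. The contralateral eye got vehicle only.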

Felis catus [4] = species: Felis catus; test: The maximal difference in Intraocular Pressure (IOP) between treated and control eyes. The effect was tested in cats at a dose of 1.0 (ug/eye); type: functional
Procedure, shortened: (§3)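 Domestic female cats, 2–3 kg, trained for IOP measurement. One eye received a topical drop (20 µL) of drug in 0.9% NaCl with 0.5% polysorbate 80; the other eye received vehicle. IOP was read by pneumatonometer under oxibuprocain local anaesthesia before dosing and at 1, 3, 6 and 23 h. The maximal treated-minus-control difference was taken. Area between curves is the treated-eye AUC minus control-eye AUC, per animal.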

Felis catus [5] = species: Felis catus; test: The mean area between curves for Intraocular Pressure (IOP) measured in treated and control eyes. The effect was tested in cats at a dose of 10.0 (ug/eye); type: functional
Procedure, shortened: as §3

Felis catus [6] = species: Felis catus; test: The maximal difference in […] pupil diameter between treated and control eyes. The effect was tested in cats at a dose of 10.0 (ug/eye); type: functional
Procedure, shortened: as §1

Felis catus [7] = species: Felis catus; test: The maximal difference in Intraocular Pressure (IOP) between treated and control eyes. The effect was tested in cats at a dose of 10.0 (ug/eye); type: functional
Procedure, shortened: as §3

Felis catus [8] = species: Felis catus; test: The mean area between curves for pupil diameter between treated and control eyes. The effect was tested in cats at a dose of 3.0 (ug/eye); type: functional
Procedure, shortened: as §1

Oryctolagus cuniculus [9] = species: Oryctolagus cuniculus; test: The maximal difference in conjunctival hyperemia between treated and control eyes. The effect was tested in rabbit at a dose of 0.1 (ug/eye)
Felis catus [10] = species: Felis catus; test: The maximal difference in […] pupil diameter between treated and control eyes. The effect was tested in cats at a dose of 3.0 (ug/eye); type: functional
Procedure, shortened: as §1

Felis catus [11] = species: Felis catus; test: The mean ocular irritation in the treated eyes. An arbitrary scale of from 0 to 3 was used, 0 indicates absence of irritation and 3 complete closure of the lids. The effect was tested in cats at a dose of 10.0 (ug/eye); type: functional
Procedure, shortened: as §2

Felis catus [12] = species: Felis catus; test: The mean area between curves for Intraocular Pressure (IOP) measured in treated and control eyes. The effect was tested in cats at a dose of 3.0 (ug/eye); type: functional
Procedure, shortened: as §3

Felis catus [13] = species: Felis catus; test: The mean area between curves for pupil diameter between treated and control eyes. The effect was tested in cats at a dose of 1.0 (ug/eye); type: functional
Procedure, shortened: as §1

Oryctolagus cuniculus [14] = species: Oryctolagus cuniculus; test: The maximal difference in conjunctival hyperemia between treated and control eyes. The effect was tested in rabbit at a dose of 0.5 (ug/eye)
Felis catus [15] = species: Felis catus; test: The mean area between curves for pupil diameter between treated and control eyes. The effect was tested in cats at a dose of 10.0 (ug/eye); type: functional
Procedure, shortened: as §1

Oryctolagus cuniculus [16] = species: Oryctolagus cuniculus; test: The mean area between curves for conjunctival hyperemia between treated and control eyes. The effect was tested in rabbit at a dose of 0.1 (ug/eye)
Felis catus [17] = species: Felis catus; test: The mean area between curves for Intraocular Pressure (IOP) measured in treated and control eyes. The effect was tested in cats at a dose of 1.0 (ug/eye); type: functional
Procedure, shortened: as §3

Felis catus [18] = species: Felis catus; test: The mean ocular irritation in the treated eyes. An arbitrary scale of from 0 to 3 was used, 0 indicates absence of irritation and 3 complete closure of the lids. The effect was tested in cats at a dose of 1.0 (ug/eye); type: functional
Procedure, shortened: as §2

Felis catus [19] = species: Felis catus; test: The maximal difference in Intraocular Pressure (IOP) between treated and control eyes. The effect was tested in cats at a dose of 3.0 (ug/eye); type: functional
Procedure, shortened: as §3

Felis catus [20] = species: Felis catus; test: 66 The maximal difference in Intraocular Pressure (IOP) between treated and control eyes. The effect was tested in cats at a dose of 3.0 (ug/eye); type: functional
Procedure, shortened: as §3

Monkey [21] = test: The maximal difference in Intraocular Pressure (IOP) measured in treated and control eyes. The effect was tested in monkey at a dose of 1.0 (ug/eye); type: functional, Cercopithecidae
Procedure, shortened: (§4)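 Cynomolgus monkeys trained for IOP measurement were sedated with ketamine (2–3 mg/kg) for transport and seated in restraint chairs under oxibuprocain local anaesthesia. One eye received a 10 µL drop of drug in 0.9% NaCl/0.5% polysorbate 80; the fellow eye received vehicle. IOP was read by pneumatonometer calibrated for monkey eyes before dosing and at 1, 2, 4 and 6 h. Matched-pair t test, n = 6.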

Monkey [22] = test: The mean area between curves for Intraocular Pressure (IOP) measured in treated and control eyes. The effect was tested in monkey at a dose of 3.0 (ug/eye); type: functional, Cercopithecidae
Procedure, shortened: as §4

Monkey [23] = test: The mean area between curves for Intraocular Pressure (IOP) measured in treated and control eyes. The effect was tested in monkey at a dose of 1.0 (ug/eye); type: functional, Cercopithecidae
Procedure, shortened: as §4

Monkey [24] = test: The maximal difference in Intraocular Pressure (IOP) measured in treated and control eyes. The effect was tested in monkey at a dose of 3.0 (ug/eye); type: functional, Cercopithecidae
Procedure, shortened: as §4

Monkey [25] = test: The maximal difference in Intraocular Pressure (IOP) measured in treated and control eyes. The effect was tested in monkey at a dose of 10.0 (ug/eye); type: functional, Cercopithecidae
Procedure, shortened: as §4

Monkey [26] = test: The mean area between curves for Intraocular Pressure (IOP) measured in treated and control eyes. The effect was tested in monkey at a dose of 10.0 (ug/eye); type: functional, Cercopithecidae
Procedure, shortened: as §4

Monkey [27] = test: The maximal difference in Intraocular Pressure (IOP) between treated and control eyes. The effect was tested in monkey at a dose of 3.0 (ug/eye); type: functional, Cercopithecidae
Procedure, shortened: as §4

| Compound | H ABC (Oryctolagus cuniculus [1]) | Pmax (Felis catus [2]) | Irritation (Felis catus [3]) | Imax (Felis catus [4]) | I ABC (Felis catus [5]) | Pmax (Felis catus [6]) | Imax (Felis catus [7]) | P ABC (Felis catus [8]) | Hmax (Oryctolagus cuniculus [9]) | Pmax (Felis catus [10]) | Irritation (Felis catus [11]) | I ABC (Felis catus [12]) | P ABC (Felis catus [13]) | Hmax (Oryctolagus cuniculus [14]) | P ABC (Felis catus [15]) | I ABC (Felis catus [17]) | Irritation (Felis catus [18]) | Imax (Felis catus [19]) | I ABC (Monkey [22]) | Imax (Monkey [24]) | further results |
| --- | --- | --- | --- | --- | --- | --- | --- | --- | --- | --- | --- | --- | --- | --- | --- | --- | --- | --- | --- | --- | --- |
| CC(C)OC(=O)CCC/C=C\C[C@@H]1[C@@H](/C=C/[C@H](O)CCc2ccc(Br)cc2)[C@H](O)C[C@@H]1O | 0.6 | < -2.2 mm | 0.2 arbitrary units | -1 mmHg | -10 | < -2.3 mm | <-2 mmHg | -2.2 | 0.2 | -0.7 mm | 0 arbitrary units | <-17 | -27 | <0.7 | -23 | -14 | 0.5 arbitrary units | <-2 mmHg |  |  | H ABC (Oryctolagus cuniculus [16]): 0.3 |
| CC(C)OC(=O)CCC/C=C\C[C@@H]1[C@@H](/C=C/[C@@H](O)CCc2ccc(-c3ccsc3)cc2)[C@H](O)C[C@@H]1O | <0.8 | -1 mm | 0.6 arbitrary units | <-4 mmHg |  |  |  | <-9.2 |  | < -1.2 mm |  | <-66 | -3.3 | 0.3 |  | -63.2 | 0.2 arbitrary units |  |  |  | Imax (Felis catus [20]): -5 mmHg |
| Cc1cccc(CC[C@H](O)/C=C/[C@@H]2[C@@H](C/C=C\CCCC(=O)OC(C)C)[C@@H](O)C[C@H]2O)c1 | <4.9 | < -6.8 mm | 0.1 arbitrary units | -1 mmHg | 14.1 | < -8.8 mm | 2.3 mmHg | <-122 |  | < -8.3 mm | 0 arbitrary units | 8 | <-85 | <1.6 | <-149 | -17 | 0.3 arbitrary units | 1.2 mmHg | -0.1 | <-0.6 mmHg | Imax (Monkey [21]): <-2.5 mmHg; I ABC (Monkey [23]): -3.6 |
| CC(C)OC(=O)CCC/C=C\C[C@@H]1[C@@H](/C=C/[C@@H](O)CCc2ccccc2)[C@H](O)C[C@@H]1O | <-4 | < 9.7 mm |  | 2.7 mmHg |  |  |  |  |  |  |  |  | -126 | <1.5 |  | <36.9 | 0 arbitrary units |  | -5.9 | -2.9 mmHg | Imax (Monkey [21]): <-3.3 mmHg; I ABC (Monkey [23]): <-5.8 |
| Cc1ccc(CC[C@H](O)/C=C/[C@@H]2[C@@H](C/C=C\CCCC(=O)OC(C)C)[C@@H](O)C[C@H]2O)cc1 | 4.4 | < -3.5 mm | 0 arbitrary units | -1 mmHg |  |  |  | <-73 |  | < -6 mm |  | -28 | <-46 | <1.5 |  | -4.3 | 0.2 arbitrary units | -1.3 mmHg | -3.8 | <-1.6 mmHg | Imax (Monkey [25]): -1.5 mmHg; I ABC (Monkey [26]): -3.5 |
| CC(C)OC(=O)CCC/C=C\C[C@@H]1[C@@H](/C=C/[C@@H](O)CCc2ccc(Br)cc2)[C@H](O)C[C@@H]1O | 1.2 | < -1.5 mm |  | 0.3 mmHg | <-25 | < -6 mm | <-3 mmHg |  | <1.1 |  | 0.3 arbitrary units |  | -18.1 | <0.5 | -80 | 3.4 | 0 arbitrary units |  |  |  | H ABC (Oryctolagus cuniculus [16]): <2.2 |
| CC(C)OC(=O)CCC/C=C\C[C@@H]1[C@@H](/C=C/[C@@H](O)CCc2ccc(-c3ccccc3)cc2)[C@H](O)C[C@@H]1O | 1.2 | < -1.5 mm | 1.6 arbitrary units | -1 mmHg |  |  |  | <-4.9 | 0.2 | -0.8 mm |  | <-99.3 | <-18.3 | <0.4 |  | -10 | 0.8 arbitrary units | <-6 mmHg | 3 | <0.8 mmHg | Imax (Monkey [25]): <1.4 mmHg; I ABC (Monkey [26]): <6.1; H ABC (Oryctolagus cuniculus [16]): 0.2 |
| CC(C)OC(=O)CCC/C=C\C[C@@H]1[C@@H](/C=C/[C@@H](O)CCc2ccc(-c3ccco3)cc2)[C@H](O)C[C@@H]1O | -0.2 |  | 0.6 arbitrary units |  |  |  |  | -6 |  | -0.6 mm |  | -76.1 |  | -0.1 |  |  |  | <-5 mmHg | 0.5 |  | Imax (Monkey [27]): 0.3 mmHg |
